Consider four compounds from ChEMBL document CHEMBL4007413, “Replacing d-Glucosamine with Its l-Enantiomer in Glycosylated Antitumor Ether Lipids (GAELs) Retains Cytotoxic Effects against Epithelial Cancer Cells and Cancer Stem Cells” (J Med Chem, 2017).

Activity calls are given as the source filed them. No cut-off for these calls is given here. A value given as a limit tells only on which side of the number the result lay.

Data set [1] deals with MIA PaCa-2. Kind of data set: Cytotoxicity against human MIAPaCa2 cells assessed as decrease in cell viability after 48 hrs by MTS assay. Format: functional. The conditions noted are these: for CC50: MIA PaCa-2, 48 h. The method in brief: (§1)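 Cells were seeded at equal numbers and, after 24 h, exposed to compounds (0–30 µM) for 48 h. MTS reagent (20% v/v) was then added for 1–4 h, and OD490 was read. Cell-free medium wells served as blanks. Media were DMEM/F12 + 10% FBS for BT-474; DMEM + 10% FBS for DU-145 and MDA-MB-231; and DMEM + 10% FBS + 2.5% horse serum for MiaPaCa-2. Values are mean ± SD, n=6.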

The subject of data set [2] is DU-145. Kind of data set: Cytotoxicity against human DU145 cells assessed as decrease in cell viability after 48 hrs by MTS assay. The conditions noted are these: for CC50: DU-145, 48 h. Format: functional. The method in brief: as §1
Data set [3] relates to BT-474. Kind of data set: Cytotoxicity against human BT474 cells assessed as decrease in cell viability after 48 hrs by MTS assay. The note with it: for CC50: BT-474, 48 h. Format: functional. The method in brief: as §1
For orientation: Tetrazolium assays rely on reduction of a dye to a coloured formazan, in cell work by metabolically active cells.

Data set [4] has as its system MDA-MB-231. Kind of data set: Cytotoxicity against human MDA-MB-231 cells assessed as decrease in cell viability after 48 hrs by MTS assay. Format: functional. The conditions noted are these: for CC50: MDA-MB-231, 48 h. The method in brief: as §1
The test system of data set [5] is BT-474. The data set can be described thus: Disruption of cancer stem cells spheroids derived from human BT474 cells at >=7.5 uM after 3 days by microscopic analysis. Format: functional, cell-based. The method in brief: (§2)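 Cancer stem cells were isolated from BT-474 by ALDH1 activity. Equal numbers were seeded in ultra-low-adhesion wells and grown to spheroids. Spheroids were then incubated with or without compounds for 3 days. Spheroid integrity was assessed by light microscopy (×10). Viability was measured in parallel by MTS.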

The subject of the next data set is Erythrocyte. The data set can be described thus: Induction of hemolysis in sheep erythrocytes at 30 uM after 30 mins by spectrophotometric analysis. Format: functional, Ovis aries.
Data set [6] in a line: Stability in bovine liver extracts assessed as bovine liver glycosidase mediated compound cleavage by TLC analysis. Format: ADME, Bos taurus. The conditions noted are these: cattle. The method in brief: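 A bovine liver glycosidase fraction in 0.05 M sodium citrate pH 5.0 was combined with 0.2 M citrate pH 4.4 buffer, substrate (30 mM stock) and Triton X-100 (10% stock) for solubilization. Controls were no enzyme and a β-D-glucose-based GAEL. After 1 h, methanol was added, the mixture was centrifuged, and the supernatant was analysed by TLC. Run in quadruplicate.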

Data set [7] relates to DU-145. The data set can be described thus: Induction of membrane lysis in human DU145 cells at 0.01% after 10 mins by EthD-1 staining based fluorescence microscopic analysis.
The subject of data set [8] is BT-474. The data set can be described thus: Disruption of cancer stem cells spheroids derived from human BT474 cells at 7.5 uM after 3 days by microscopic analysis. Format: functional, cell-based. The method in brief:
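Equal numbers of ALDH1-selected BT-474 cancer stem cells were seeded in ultra-low adhesion wells and grown to form spheroids. Spheroids were incubated with or without compound for 3 days. Spheroid integrity was judged by microscopic imaging at ×10.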

Data set [9] relates to BT-474. The data set can be described thus: Cytotoxicity against cancer stem cells derived from human BT474 cells assessed as cancer stem cell death at 7.5 uM after 3 days by MTS assay. Format: functional. The method in brief: (§3)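 CSCs were isolated from BT-474 using ALDH1 activity as the stemness marker. They were grown in ultra-low adhesion wells for 4 days to form spheroids. Spheroids were then exposed to compounds (0–20 µM) for 3 days. Viability was read by MTS assay and expressed as % of untreated control.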

Data set [10] has as its system BT-474. The data set can be described thus: Cytotoxicity against cancer stem cells derived from human BT474 cells assessed as cancer stem cell death at 20 uM after 3 days by MTS assay. Format: functional. The method in brief: as §3
In data set [11] the test system is MIA PaCa-2. Kind of data set: Cytotoxicity against human MIAPaCa2 cells assessed as cell death at 7.5 uM after 48 hrs by MTS assay. Format: functional. The method in brief:
(§4)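 Equal numbers of cells were plated. After 24 h they were exposed to compounds (0–30 µM) for 48 h, then given MTS reagent (20% v/v) for 1–4 h. OD490 was read against cell-free blank wells; mean ± SD of 6 determinations. Media: BT-474 in DMEM/F12 + 10% FBS; DU-145, JIMT-1 and MDA-MB-231 in DMEM + 10% FBS; MiaPaCa-2 in DMEM + 10% FBS + 2.5% horse serum; PC-3 in F12K + 10% FBS; all with penicillin/streptomycin.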

The test system of data set [12] is DU-145. The data set can be described thus: Cytotoxicity against human DU145 cells assessed as cell death at 7.5 uM after 48 hrs by MTS assay. Format: functional. The method in brief: as §4
For data set [13], the system named is BT-474. Kind of data set: Cytotoxicity against human BT474 cells assessed as cell death at 7.5 uM after 48 hrs by MTS assay. Format: functional. The method in brief: as §4
Data set [14] relates to MDA-MB-231. Kind of data set: Cytotoxicity against human MDA-MB-231 cells assessed as cell death at 7.5 uM after 48 hrs by MTS assay. Format: functional. The method in brief: as §4
Another data set relates to PC-3. The data set can be described thus: Cytotoxicity against human PC3 cells assessed as cell death at 7.5 uM after 48 hrs by MTS assay. Format: functional. The method in brief: as §4
The test system of data set [15] is JIMT-1. The data set can be described thus: Cytotoxicity against human JIMT1 cells assessed as cell death at 7.5 uM after 48 hrs by MTS assay. Format: functional. The method in brief: as §4
Data set [16] concerns BT-474. Kind of data set: Disruption of cancer stem cells spheroids derived from human BT474 cells at >=5 uM after 3 days by microscopic analysis. Format: functional, cell-based. The method in brief:
as §2

For data set [17], the system named is DU-145. Kind of data set: Induction of cell death in human DU145 cells assessed as rounding up of cells at 6 uM after 6 hrs fluorescence microscopic analysis. Format: functional, cell-based. The method in brief: (§5)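 DU-145 cells were incubated with compounds at 6 µM for 6 h. They were then stained with cell-impermeant ethidium homodimer-1 and examined by fluorescence microscopy for cell rounding and red DNA staining. Cells given 0.01% Triton X-100 for 10 min served as the lysis control.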

Data set [18] concerns JIMT-1. The data set can be described thus: Induction of cell death in human JIMT1 cells assessed as rounding up of cells at 4 uM after 6 hrs by fluorescence microscopic analysis. Format: functional, cell-based.
In data set [19] the test system is DU-145. Kind of data set: Induction of membrane lysis in human DU145 cells at 6 uM after 6 hrs by EthD-1 staining based fluorescence microscopic analysis. Format: functional, cell-based. The method in brief: as §5
In data set [20] the test system is JIMT-1. Kind of data set: Induction of membrane lysis in human JIMT1 cells at 4 uM after 6 hrs by EthD-1 staining based fluorescence microscopic analysis. Format: functional, cell-based.

On to `CCCCCCCCCCCCCCCCOC[C@H](CO[C@@H]1O[C@H](CO)[C@@H](O)[C@H](O)[C@H]1N)OC`, for which the CC50 with MIA PaCa-2 [1], in the data set with DU-145 [2], in the data set on BT-474 [3] and in the data set with MDA-MB-231 [4] was 6.5 to 13 µM throughout. In addition, in the data set with BT-474 [5], the result was Active. Also, the Activity in the data set with Erythrocyte is reported as less than 5%. In addition, in [6], the Stability result was “Stable”.

On to `CC(C)(C)CC(C)(C)c1ccc(OCCOCCOCCOCCOCCOCCOCCOCCOCCOCCO)cc1`, for which the outcome with DU-145 [7] was Active.

Regarding `CC[C@@H](C(=O)[C@@H](C)[C@@H](O)[C@H](C)[C@@H]1O[C@@H]([C@@H](CC)C(=O)O)CC[C@@H]1C)[C@H]1O[C@]2(C=C[C@@H](O)[C@]3(CC[C@@](C)([C@H]4CC[C@](O)(CC)[C@H](C)O4)O3)O2)[C@H](C)C[C@@H]1C` [SALINOMYCIN], the result with MIA PaCa-2 [1], in the data set with DU-145 [2], with BT-474 [3] and in the data set on MDA-MB-231 [4] was Active. Further, the outcome with BT-474 [8] was inactive. The Activity in the data set with BT-474 [9] is 60%; in the data set on BT-474 [10], 87%.

With `CCCCCCCCCCCCCCCCOC[C@H](CO[C@@H]1O[C@H](CN)[C@@H](OCc2ccccc2)[C@H](O)[C@H]1N)OC`, the CC50 in the data set with MIA PaCa-2 [1], with DU-145 [2], with BT-474 [3] and in the data set on MDA-MB-231 [4] was 2 to 6 µM in each case. The Activity with MIA PaCa-2 [11], with DU-145 [12], in the data set on BT-474 [13], in the data set with MDA-MB-231 [14], in the data set on PC-3 and with JIMT-1 [15] was greater than 95% in each case. Besides, the Activity with BT-474 [9] was greater than 95%; with Erythrocyte it was less than 5%. Also, the result in the data set with BT-474 [16], in the data set with DU-145 [17] and in the data set on JIMT-1 [18] was Active. Also, the outcome with DU-145 [19] and in the data set with JIMT-1 [20] was inactive.

A word on the CC50: it is the concentration that lowers cell viability or growth by half.
